A word on the EC50: it is the concentration giving half of the maximal effect. A word on the logP: it is the decadic logarithm of the partition coefficient of the neutral form, usually between octanol and water.

The results in this text go back to ChEMBL document CHEMBL1811845, “Modulation of GABAA-receptors by honokiol and derivatives: subtype selectivity and structure-activity relationship” (J Med Chem, 2011).

Data set [1] concerns the target T1, GABA-A receptor; GABA-A site (alpha1/beta2 interface) (Homo sapiens, UniProt P14867+P47870).
T1 sequence (P14867 whole entry): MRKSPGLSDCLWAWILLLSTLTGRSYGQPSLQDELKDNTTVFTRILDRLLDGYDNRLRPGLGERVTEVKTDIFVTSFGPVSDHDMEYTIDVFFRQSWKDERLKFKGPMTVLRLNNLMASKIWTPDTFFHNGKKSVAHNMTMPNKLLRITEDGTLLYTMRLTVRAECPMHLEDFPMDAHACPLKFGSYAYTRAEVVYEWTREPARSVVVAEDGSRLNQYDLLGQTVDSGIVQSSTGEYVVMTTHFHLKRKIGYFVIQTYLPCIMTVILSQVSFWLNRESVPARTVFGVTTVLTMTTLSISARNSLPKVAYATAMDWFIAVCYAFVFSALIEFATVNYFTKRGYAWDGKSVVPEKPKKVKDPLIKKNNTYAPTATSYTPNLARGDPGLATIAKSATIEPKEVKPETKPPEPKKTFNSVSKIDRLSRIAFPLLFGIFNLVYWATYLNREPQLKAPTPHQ
T1 sequence (P47870 whole entry): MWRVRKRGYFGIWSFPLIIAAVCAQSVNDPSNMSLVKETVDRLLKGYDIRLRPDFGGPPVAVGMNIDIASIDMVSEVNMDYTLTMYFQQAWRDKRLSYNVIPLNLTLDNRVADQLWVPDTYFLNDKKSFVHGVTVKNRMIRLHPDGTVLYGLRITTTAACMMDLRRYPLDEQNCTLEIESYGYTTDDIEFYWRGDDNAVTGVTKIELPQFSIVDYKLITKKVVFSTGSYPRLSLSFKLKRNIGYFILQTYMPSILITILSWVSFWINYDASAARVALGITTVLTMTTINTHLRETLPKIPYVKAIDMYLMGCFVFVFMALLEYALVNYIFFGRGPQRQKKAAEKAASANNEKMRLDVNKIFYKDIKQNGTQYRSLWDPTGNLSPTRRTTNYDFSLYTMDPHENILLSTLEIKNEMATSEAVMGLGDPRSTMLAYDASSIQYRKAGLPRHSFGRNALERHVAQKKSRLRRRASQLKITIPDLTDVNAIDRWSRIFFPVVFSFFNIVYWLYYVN
Nature of the data set: Modulation of GABA Aalpha1beta2 receptor expressed in Xenopus laevis oocytes assessed as potentiation of GABA-induced chloride current at holding potential -70 mV by two-microelectrode voltage clamp technique. The class given is cell-based, Oocyte. A digest of the protocol:
(§1)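 Stage V–VI Xenopus oocytes, defolliculated with 2 mg/mL collagenase, injected with α(1, 2, 3 or 5) and β2 cRNAs mixed 1:1, then kept at 18 °C in ND96 (pH 7.4). Enhancement = I(GABA+compound)/IGABA − 1. Curves were Hill-fitted for EC50. Bath DMSO was at most 0.3%, matched in controls.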

Data set [2] is described as follows: Octanol-water partition coefficient, log P of the compound. In kind it is physicochemical. Particulars: read-out: logP.
For data set [3], the target named is T2, Gamma-aminobutyric acid receptor subunit alpha-2/beta-2 (Homo sapiens, UniProt P47869+P47870).
T2 sequence (P47870 whole entry): T1 sequence (P47870 whole entry)
T2 sequence (P47869 whole entry): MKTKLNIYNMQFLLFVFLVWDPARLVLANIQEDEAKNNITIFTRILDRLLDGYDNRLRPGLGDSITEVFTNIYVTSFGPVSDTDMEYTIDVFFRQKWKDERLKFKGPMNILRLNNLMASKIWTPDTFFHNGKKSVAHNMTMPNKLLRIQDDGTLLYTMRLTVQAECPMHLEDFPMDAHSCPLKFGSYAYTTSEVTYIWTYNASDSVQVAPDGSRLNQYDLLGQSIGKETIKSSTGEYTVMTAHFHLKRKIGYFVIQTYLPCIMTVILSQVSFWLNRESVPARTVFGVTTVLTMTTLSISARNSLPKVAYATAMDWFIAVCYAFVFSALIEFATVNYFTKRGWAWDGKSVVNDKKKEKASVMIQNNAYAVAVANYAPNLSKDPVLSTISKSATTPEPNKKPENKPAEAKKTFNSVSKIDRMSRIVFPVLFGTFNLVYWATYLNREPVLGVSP
Nature of the data set: Modulation of GABA Aalpha2beta2 receptor expressed in Xenopus laevis oocytes assessed as potentiation of GABA-induced chloride current at holding potential -70 mV by two-microelectrode voltage clamp technique. In kind it is cell-based, Oocyte. A digest of the protocol: as §1

The target in data set [4] is T3, Gamma-aminobutyric acid receptor subunit alpha-3/ beta-2 (Homo sapiens, UniProt P34903+P47870).
T3 sequence (P47870 whole entry): T1 sequence (P47870 whole entry)
T3 sequence (P34903 whole entry): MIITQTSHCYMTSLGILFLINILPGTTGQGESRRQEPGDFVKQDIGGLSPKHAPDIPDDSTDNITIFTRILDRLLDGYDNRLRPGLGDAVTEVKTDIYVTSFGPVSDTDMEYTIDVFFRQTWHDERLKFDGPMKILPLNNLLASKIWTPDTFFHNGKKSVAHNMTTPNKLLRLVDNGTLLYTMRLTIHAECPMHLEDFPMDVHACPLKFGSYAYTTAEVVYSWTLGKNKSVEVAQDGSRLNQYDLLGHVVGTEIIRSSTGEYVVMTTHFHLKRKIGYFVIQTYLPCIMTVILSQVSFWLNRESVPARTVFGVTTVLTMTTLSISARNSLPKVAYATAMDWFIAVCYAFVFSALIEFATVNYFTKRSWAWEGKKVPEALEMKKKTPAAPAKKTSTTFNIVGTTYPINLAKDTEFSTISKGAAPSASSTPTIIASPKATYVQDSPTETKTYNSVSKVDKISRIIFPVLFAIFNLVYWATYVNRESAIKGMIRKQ
Put plainly: Modulation of GABA Aalpha3beta2 receptor expressed in Xenopus laevis oocytes assessed as potentiation of GABA-induced chloride current at holding potential -70 mV by two-microelectrode voltage clamp technique. In kind it is cell-based, Oocyte. The essentials: as §1

Data set [5] has as its target T4, Gamma-aminobutyric acid receptor subunit alpha-5/beta-2 (Homo sapiens, UniProt P31644+P47870).
T4 sequence (P47870 whole entry): T1 sequence (P47870 whole entry)
T4 sequence (P31644 whole entry): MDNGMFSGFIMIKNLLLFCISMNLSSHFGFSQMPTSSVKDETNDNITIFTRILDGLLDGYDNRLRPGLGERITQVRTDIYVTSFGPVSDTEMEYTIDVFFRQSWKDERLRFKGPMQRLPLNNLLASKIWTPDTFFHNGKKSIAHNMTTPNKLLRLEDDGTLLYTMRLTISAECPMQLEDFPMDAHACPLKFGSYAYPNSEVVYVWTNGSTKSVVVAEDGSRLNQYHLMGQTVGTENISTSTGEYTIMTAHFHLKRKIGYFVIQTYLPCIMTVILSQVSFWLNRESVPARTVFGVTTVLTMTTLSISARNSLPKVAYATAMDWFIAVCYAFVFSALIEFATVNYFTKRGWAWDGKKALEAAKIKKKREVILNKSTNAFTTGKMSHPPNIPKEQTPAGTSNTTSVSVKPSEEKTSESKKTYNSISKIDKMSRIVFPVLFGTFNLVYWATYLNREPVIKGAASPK
Nature of the data set: Modulation of GABA Aalpha5beta2 receptor expressed in Xenopus laevis oocytes assessed as potentiation of GABA-induced chloride current at holding potential -70 mV by two-microelectrode voltage clamp technique. In kind it is cell-based, Oocyte. A digest of the protocol:
as §1

Data set [6] has as its target T5, GABA-A receptor; GABA-A site (alpha1/beta2 interface) (Homo sapiens) (UniProt P14867+P47870). Nature of the data set: Modulation of GABA Aalpha1beta2 receptor expressed in Xenopus laevis oocytes assessed as potentiation of GABA-induced chloride current at holding potential -70 mV by two-microelectrode voltage clamp technique relative to GABA. In kind it is cell-based. The conditions noted are these: Oocyte. The essentials: (§2)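 Oocytes were injected with α1, α2, α3 or α5 plus β2 cRNA at a 1:1 ratio and stored at 18 °C in ND96, pH 7.4. Enhancement was (I(GABA+compound)/IGABA)−1, and concentration-response data were Hill-fitted for EC50 and nH. Matched DMSO was ≤0.3%.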

In data set [7] the target is Gamma-aminobutyric acid receptor subunit alpha-2/beta-2 (Homo sapiens) (UniProt P47870+P47869). Put plainly: Modulation of GABA Aalpha2beta2 receptor expressed in Xenopus laevis oocytes assessed as potentiation of GABA-induced chloride current at holding potential -70 mV by two-microelectrode voltage clamp technique relative to GABA. In kind it is cell-based. The conditions noted are these: Oocyte. A digest of the protocol: as §2

Data set [8] deals with Gamma-aminobutyric acid receptor subunit alpha-3/ beta-2 (Homo sapiens) (UniProt P47870+P34903). Put plainly: Modulation of GABA Aalpha3beta2 receptor expressed in Xenopus laevis oocytes assessed as potentiation of GABA-induced chloride current at holding potential -70 mV by two-microelectrode voltage clamp technique relative to GABA. The class given is cell-based. Particulars: Oocyte. The essentials: as §2

The target in data set [9] is Gamma-aminobutyric acid receptor subunit alpha-5/beta-2 (Homo sapiens) (UniProt P47870+P31644). Put plainly: Modulation of GABA Aalpha5beta2 receptor expressed in Xenopus laevis oocytes assessed as potentiation of GABA-induced chloride current at holding potential -70 mV by two-microelectrode voltage clamp technique relative to GABA. The class given is cell-based. The conditions noted are these: Oocyte. A digest of the protocol:
as §2

The target of data set [10] is T5, GABA-A receptor; GABA-A site (alpha1/beta2 interface) (Homo sapiens). Nature of the data set: Modulation of GABA Aalpha1beta2 receptor expressed in Xenopus laevis oocytes assessed as potentiation of GABA-induced chloride current at holding potential -70 mV at 30 uM by two-microelectrode voltage clamp technique relative to GABA. The class given is cell-based. The conditions noted are these: Oocyte. The essentials:
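Single-concentration screen at 30 μM on α1β2 receptors (cRNA 1:1) in Xenopus oocytes. Enhancement was (I(GABA+compound)/IGABA)−1. DMSO was matched in control and test solutions, maximum 0.3% in the bath.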

Data set [11] deals with Oocyte. Put plainly: Modulation of GABA alpha1beta2gamma2s receptor expressed in Xenopus laevis oocytes assessed as potentiation of GABA-induced chloride current at holding potential -70 mV at 300 nM by two-microelectrode voltage clamp technique relative to GABA. The class given is cell-based. A digest of the protocol:
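Xenopus oocytes were injected with α1, β2 and γ2s cRNAs mixed 1:1:10 and stored at +18 °C in ND96 at pH 7.4. Chloride current was recorded by two-electrode voltage clamp at -70 mV and ambient temperature. Compound was co-applied with GABA at 3–7% of maximal current, set for each oocyte. Enhancement was calculated as (I(GABA+compound)/IGABA) − 1 with matched DMSO.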

`CCCc1cc(N)c(O)c(-c2ccc(OC)c(CCC)c2)c1`: the EC50 in data set [1] was 9.2 µM; in data set [3], 3.2 µM; in [4] it was 8.4 µM; in data set [5], 5.3 µM. Besides, in data set [2], the logP was determined as 5.38. Also, the Smax in data set [6] was determined as 2260%; in data set [7] it was 2980%; in data set [8] it was 2380%; in [9], 1870%. For the same molecule, the Activity in data set [10] came to 2020%.
For the molecule `CN1C(=O)CN=C(c2ccccc2)c2cc(Cl)ccc21`, in data set [11], the Activity was 104%.
Turning to `C=CCc1cc(NC(C)=O)c(O)c(-c2ccc(OC)c(CC=C)c2)c1`, the EC50 in data set [1] was found to be 3.8 µM; in data set [3] it was 7.9 µM; in [4], 9 µM; in data set [5], 2.3 µM. The logP in [2] worked out at 4.75. Also, the Smax in data set [6] is 2600%; in data set [7], 5200%; in data set [8], 3670%; in [9], 1010%. Moreover, the Activity in data set [10] amounted to 2630%.
